The entries come from a sample that favours hits as a whole.
XBP1 UPR activ: adaptive UPR (XBP1) activation | activation, % at 20 µM | AID 463104 | CHO-XBP1 luciferase reporter, IRE1-XBP1 UPR activation, luminescence; percent of tunicamycin response, DMSO as zero | actives 0.33% (n = 330,000);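 active = versus positive control, 20 µM dose yields 30% or more activation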;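 note: 100% = tunicamycin at 10 µg/mL and 0% = DMSO only wells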
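Material: CHO cell line with stable XBP1 luciferase reporter; schedule: 16-18 h cell attachment at 37 °C, then 6 h compound exposure; signal: glow luminescence from Steady-Glo reagent; medium: serum-containing F12 medium, 10% FBS; benchmarks: tunicamycin 10 µg/mL and vehicle-only wells; read-out: percent activation relative to tunicamycin reference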
CHOP inhibitor: inhibitors of CHOP induction in ER stress response | CHO-K1 CHOP-promoter luciferase, tunicamycin-induced, 15-18 h | inhibition, % at 10 µM | actives 3.8% (n = 220,000);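 active = compounds that reduced the stress-induced luciferase reporter signal by more than about 70% of percent inhibition, limit read from the data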;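 note: 0% = tunicamycin plus vehicle and 100% = wells without tunicamycin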
VLA-4 inh: inhibition in a human VLA-4 binding assay; P13612; VLA-4 expressing cells, ligand binding flow cytometry; inhibition, % (about 7 µM as worked out from the volumes in the protocol); actives 0.2% (n = 330,000); in the data active = inhibition above about 50%
Beta2AR agonist: activates human beta-2 adrenergic receptor causing internalization | P07550 | actives 0.43% (n = 340,000) | response, % (test concentration not listed) | Am2.2-beta2AR cells, FAP receptor internalization, flow cytometry;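 active = response above a set limit, near 3 SD of response in nonfluorescent compounds, cut at about 42% in these data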
CHOP UPR activ: activators of apoptotic arm of unfolded protein response (CHOP); CHO-CHOP luciferase reporter, UPR activation, luminescence; percent of tunicamycin response over DMSO baseline; activation, % at 10 µM; actives 0.34% (n = 330,000); AID 449763;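 active = at 10 µM dose, activation of 40% or more, normalized to positive control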;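 note: 100% = tunicamycin at 10 µg/mL and 0% = DMSO alone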
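System: CHO-CHOP luciferase reporter cell line; amount: 500 cells/well; buffer or medium: F12 medium containing 10% fetal bovine serum; incubation: 6 h compound exposure at 37 °C after overnight seeding; measured by: luciferase luminescence after 10 min with Steady-Glo reagent; evaluation: % reporter activation, DMSO baseline versus tunicamycin full activation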
Starred values were filed as active, the others as inactive; / = not tested or not shown.

SMILES | XBP1 UPR activ | CHOP inhibitor | VLA-4 inh | Beta2AR agonist | CHOP UPR activ
CCOC(=O)C1=C(CSc2nc3ccccc3s2)NC(=O)NC1c1ccc(OC)cc1 (stereo unspecified) | -4 | 84* | -22 | 2 | -4
O=C(Nc1cccc(F)c1)N1CCCCCC1 | 0 | / | -20 | -4 | 1
Cc1cc(Cl)ccc1OCCCC(=O)N/N=C/c1cccc([N+](=O)[O-])c1 | -2 | 88* | 12 | -7 | 1
COc1ccc(Br)cc1C(=O)N/N=C/c1ccc([N+](=O)[O-])cc1 | 5 | 100* | 11 | 8 | -1
C#CCOCCOCCOCCNc1nc(N2CCN(C(=O)CCCCCCCCCCNC(=O)Cn3cc(C[C@@H](C)O)nn3)CC2)nc(N2CCN(C(=O)CCCCCCCCCCNC(=O)[C@H](CCCN=C(N)N)n3cc(C[C@@H](C)CC)nn3)CC2)n1 | 4 | / | 24 | 57* | 1
O=C(N/N=C\c1ccc(-c2ccc([N+](=O)[O-])cc2)o1)C1COc2ccccc2O1 (stereo unspecified) | 1 | 81* | -21 | 4 | 0
Cc1cccc(C(C)C)c1NC(=O)COC(=O)c1cccc(S(=O)(=O)N2CCc3ccccc3C2)c1 | -1 | 85* | -2 | -6 | 0
Cc1ccc(Oc2cc(NC(=O)CCCn3nc([N+](=O)[O-])cc3C)cc([N+](=O)[O-])c2)cc1 | 0 | 73* | 16 | -1 | 2
COc1ccc(NC2CCCN(C(=O)CSc3ccncc3)C2)cc1 (stereo unspecified) | 1 | / | 0 | -1 | 1
Cc1oc2c(c1C(=O)NCc1cccnc1)C(=O)c1ccccc1C2=O | -8 | 104* | -15 | / | -6
COc1cccc(NC(=O)c2cccc(N3C(=O)C4CCC(C)CC4C3=O)c2)c1 (stereo unspecified) | -3 | / | 9 | 2 | 0
CC(C)Sc1nnc2n(CCc3ccccc3)c(=O)c3c4c(sc3n12)COC(C)(C)C4 | 1 | / | 0 | / | 2
CN(C)S(=O)(=O)c1cccc(-n2sc3ccccc3c2=O)c1 | -3 | 93* | 21 | 2 | 4
CCCN(CC(=O)Nc1ccc(F)c(F)c1F)C(=O)Cc1ccc(S(=O)(=O)N2CCOCC2)s1 | -2 | / | -5 | 3 | 0
CCn1c(CC(=O)Nc2ccc(C)c(Cl)c2)nnc1SCC(=O)Nc1nc(C)cs1 | 1 | 79* | -4 | -3 | -1
O=S(Cc1ccc(Br)cc1)Cc1nnc(SCc2ccc(Cl)cc2)n1-c1ccccc1 (stereo unspecified) | 1 | 85* | -8 | -8 | 11
CCOC(=O)C1CCN(S(=O)(=O)c2ccc3[nH]c(=O)oc3c2)CC1 | 3 | 78* | -14 | 6 | -1
O=C(N/N=C/c1cc(Cl)cc(Cl)c1O)c1ccncc1 | 0 | 75* | 6 | -1 | -3
Cc1ccc2nc(SCC(=O)NC3CCS(=O)(=O)C3)[nH]c2c1 (stereo unspecified) | 0 | / | 12 | -3 | -1
CCOc1ccc(NS(=O)(=O)c2ccc(NC(=S)NC(=O)CC(C)C)cc2)cc1 | 1 | 92* | 14 | 16 | -2
CS(=O)(=O)c1ccccc1C(=O)N(CCc1ccccc1)Cc1ccccc1 | -1 | / | 13 | 12 | 0
C[C@H](CO)N1C[C@H](C)[C@@H](CN(C)C(=O)Nc2ccc(F)cc2)Oc2ccc(NS(C)(=O)=O)cc2C1=O | -2 | / | -1 | 2 | 1
CCOC(=O)COc1ccc(/C=C2\NC(=S)N(CC)C2=O)cc1 | 1 | 3 | 11 | 66* | -2
CCCCN(Cc1ccccc1)S(=O)(=O)c1cc(Br)cc2c1N(C(C)=O)C(C)C2 (stereo unspecified) | -2 | 84* | 14 | 6 | 0
COc1ccc(CCNC(=O)C2CCN(S(=O)(=O)c3cccc4cccnc34)CC2)cc1OC | -2 | / | -7 | 12 | -3
SMILES | XBP1 UPR activ | CHOP inhibitor | VLA-4 inh | Beta2AR agonist | CHOP UPR activ
Cc1nnc(SCC(=O)NNC(=O)c2ccc(F)cc2)n1Cc1ccccc1 | -3 | / | 10 | -4 | 2
O=C1C2C3C=CC(CC3)C2C(=O)N1/N=C/c1ccc(O)cc1 (stereo unspecified) | -1 | 30 | 2 | 1 | 0
CSc1nc(C)cc(SCC(=O)Nc2ccc(Cl)cc2Cl)n1 | -2 | 87* | 7 | -7 | 2
Cc1cccc(-c2nnc3sc(-c4ccccc4C)nn23)c1 | 2 | 83* | 0 | 10 | 2
Cc1ccnc(N2C3CCC2CC(O)(c2ccccc2)C3)n1 (stereo unspecified) | -2 | -5 | 7 | 5 | 0
O=C1Nc2cc(Cl)ccc2C1(N1CCNCC1)C(F)(F)F (stereo unspecified) | 4 | 80* | -1 | 2 | -2
COc1cc(NC(=O)Cn2nc(C(F)(F)F)c(Br)c2C)cc([N+](=O)[O-])c1 | -3 | 94* | 17 | 0 | 3
CC(C)(C)NC(=O)NC(=O)COC(=O)CCC1CCCC1 | -1 | 77* | -21 | 6 | 1
Cc1ccc(OCC(=O)NNC(=O)C2CCN(c3nccc(C)n3)CC2)cc1 | -2 | -13 | 7 | 105* | -2
COc1cccc(OC)c1C(=O)Nc1ccc(C(=O)c2ccncc2)cc1 | 1 | / | 4 | -1 | 2
CN(Cc1ccccc1)C(=O)c1ccc(NC(=O)Cc2cccc(NC(=O)C3CCCN(C(=O)C4CCC4)C3)c2)cc1 (stereo unspecified) | -1 | / | 0 | -8 | 1
c1csc(CSc2nc3ccccc3s2)c1 | 2 | 86* | 6 | 3 | 3
COc1ccc(NC(=O)Nc2cc(C)ccn2)cc1 | / | / | / | -4 | /
COc1ccc(S(=O)(=O)N2CCN(C(=O)c3ccc(NC(C)=O)cc3)CC2)cc1 | -2 | / | 20 | -2 | -1
CCc1nc(N2CCCCC2C)c2oc3ccccc3c2n1 (stereo unspecified) | 4 | -12 | -2 | -1 | -1
O=C(Nc1ccc(/C=C/c2nc3ccccc3o2)cc1)c1c(F)cccc1F | -5 | 23 | 9 | 6 | 5
CN(C(=O)C1CCCN1S(=O)(=O)c1ccc(Cl)cc1)c1ccccc1 (stereo unspecified) | 1 | / | 39 | -2 | 2
O=C(NC(NC(=S)Nc1cccc(Cl)c1)C(Cl)(Cl)Cl)OCc1ccccc1 (stereo unspecified) | 6 | 109* | 0 | 1 | -2
O=C(/C=C/c1ccccc1Cl)c1ccccc(=O)c1O | / | -64 | 27 | -4 | /
CC1CN(C(=O)c2ccc(CNS(=O)(=O)c3cccc(Cl)c3)cc2)CC(C)O1 (stereo unspecified) | -5 | / | / | 2 | 2
Cc1c(C(=O)NN)nc2ccccn12 | 3 | 4 | 5 | 2 | -1
CCCCn1c(NC(=O)CC)c(C#N)c2nc3ccccc3nc21 | 1 | 94* | -17 | -12 | -1
CN1CCN(CCCNC(=O)c2ccc(/C=C3/Sc4ccccc4N(Cc4cccc(Cl)c4)C3=O)cc2)CC1 | / | -5 | / | 24 | /
O=C(Nc1ccc(Cl)cc1)Nc1ccc2c(c1)OCO2 | 2 | / | -10 | 1 | 7

Screening results: PubChem, several laboratories
